In ChEMBL document CHEMBL3868630, “Synthesis, anti-proliferative activity, SAR study, and preliminary in vivo toxicity study of substituted N,N'-bis(arylmethyl)benzimidazolium salts against a panel of non-small cell lung cancer cell lines” (Bioorg Med Chem, 2017):

How the values were obtained:
[1] = Growth inhibition of human A549 cells after 48 hrs by SRB assay; type: functional; conditions: A549, 48 h
[2] = Cytotoxicity against human NCI-H460 cells assessed as decrease in cell viability after 72 hrs by MTT assay; type: functional, cell-based; conditions: NCI-H460, 72 h
How it was run: (§1)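 Cells kept in RPMI 1640 with 10% FBS at 37 °C, 5% CO2, passaged every 2-3 days; seeded at 5,000-7,000 cells/well and left 24 h. Compounds dissolved in 1% DMSO, diluted in fresh medium to 1, 4, 16 and 32 µM, added in sextuplicate; 72 h exposure. MTT added for 3-4 h, medium removed, DMSO added for 15 min at 37 °C, OD read at 540 nm.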

[3] = Cytotoxicity against human NCI-H1975 cells assessed as decrease in cell viability after 72 hrs by MTT assay; type: functional, cell-based; conditions: NCI-H1975, 72 h; how it was run: as §1
[4] = Cytotoxicity against human HCC827 cells assessed as decrease in cell viability after 72 hrs by MTT assay; type: functional, cell-based; conditions: HCC827, 72 h; how it was run: as §1
[5] = Cytotoxicity against human A549 cells assessed as decrease in cell viability after 72 hrs by MTT assay; type: functional, cell-based; conditions: A549, 72 h; how it was run: as §1
[6] = Cytotoxicity against human NCI-H226 cells assessed as cell growth at 10 uM after 48 hrs by SRB assay relative to control; type: functional; conditions: NCI-H226, 48 h, read-out: Activity
[7] = Cytotoxicity against human HOP92 cells assessed as cell growth at 10 uM after 48 hrs by SRB assay relative to control; type: functional; conditions: HOP-92, 48 h, read-out: Activity
[8] = Cytotoxicity against human A549 cells assessed as cell growth at 10 uM after 48 hrs by SRB assay relative to control; type: functional; conditions: A549, 48 h, read-out: Activity
[9] = Cytotoxicity against human EKVX cells assessed as cell growth at 10 uM after 48 hrs by SRB assay relative to control; type: functional; conditions: read-out: Activity
[10] = Cytotoxicity against human HOP62 cells assessed as cell growth at 10 uM after 48 hrs by SRB assay relative to control; type: functional; conditions: HOP-62, 48 h, read-out: Activity
[11] = Cytotoxicity against human NCI-H23 cells assessed as cell growth at 10 uM after 48 hrs by SRB assay relative to control; type: functional; conditions: NCI-H23, 48 h, read-out: Activity
[12] = Cytotoxicity against human NCI-H322M cells assessed as cell growth at 10 uM after 48 hrs by SRB assay relative to control; type: functional; conditions: read-out: Activity
[13] = Cytotoxicity against human NCI-H460 cells assessed as cell growth at 10 uM after 48 hrs by SRB assay relative to control; type: functional; conditions: NCI-H460, 48 h, read-out: Activity
[14] = Cytotoxicity against human NCI-H522 cells assessed as cell growth at 10 uM after 48 hrs by SRB assay relative to control; type: functional; conditions: NCI-H522, 48 h, read-out: Activity
[15] = Growth inhibition of human EKVX cells after 48 hrs by SRB assay; type: functional
[16] = Growth inhibition of human HOP62 cells after 48 hrs by SRB assay; type: functional; conditions: HOP-62, 48 h
[17] = Growth inhibition of human HOP92 cells after 48 hrs by SRB assay; type: functional; conditions: HOP-92, 48 h
[18] = Growth inhibition of human NCI-H226 cells after 48 hrs by SRB assay; type: functional; conditions: NCI-H226, 48 h
[19] = Growth inhibition of human NCI-H23 cells after 48 hrs by SRB assay; type: functional; conditions: NCI-H23, 48 h
[20] = Growth inhibition of human NCI-H322M cells after 48 hrs by SRB assay; type: functional
[21] = Growth inhibition of human NCI-H460 cells after 48 hrs by SRB assay; type: functional; conditions: NCI-H460, 48 h
[22] = Growth inhibition of human NCI-H522 cells after 48 hrs by SRB assay; type: functional; conditions: NCI-H522, 48 h
[23] = system: Mus musculus; test: Toxicity in C57BL/6 mouse assessed as weight loss at 20 mg/kg, ip measured on day 2; type: organism-based; conditions: in vivo
How it was run: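 Male C57BL/6 mice, 8 weeks old, 3 per cage, 12 h light/dark, food and water ad libitum, acclimated 5 days. Single IP dose on day 0 of 100 µL of 4 mg/mL in 20% 2-HPβCD in sterile PBS (~20 mg/kg assuming 20 g mice). Vehicle controls got 100 µL 20% 2-HPβCD/PBS IP on days 0, 7, 14, 21, 25. Weighed and monitored daily.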

[24] = system: Mus musculus; test: Toxicity in C57BL/6 mouse assessed as increase in body mass at 20 mg/kg, ip measured after 16 days; type: organism-based; conditions: in vivo, 384 h
How it was run: (§2)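 Male C57BL/6 mice, eight weeks old, housed three per cage on a 12 h light/dark cycle with food and water ad libitum, acclimated 5 days. Single IP injection on day 0 of 100 µL of a 4 mg/mL solution (0.4 mg, ~20 mg/kg assuming 20 g mice) in 20% 2-HPβCD sterile PBS. Vehicle controls were injected on days 0, 7, 14, 21 and 25. Mice were monitored and weighed daily.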

[25] = Toxicity in C57BL/6 mouse assessed as mouse survival rate at 20 mg/kg, ip measured after 16 days; type: organism-based; conditions: in vivo; how it was run: as §2
[26] = Aqueous solubility of the compound; type: physicochemical
[27] = read-out: LC50 (the source's name)

COCCOCCOCc1n(Cc2ccc3ccccc3n2)c2ccccc2[n+]1Cc1ccc2ccccc2c1.[Br-]
GI50 [1]: 748 nM | LC50 [1]: 37100 nM | TGI [1]: 10600 nM | IC50 [2]: 3000 nM | IC50 [3]: < 1000 nM | IC50 [4]: 6000 nM | IC50 [5]: 3000 nM | growth at 10 µM [6]: 28.1% | growth at 10 µM [7]: -18.2% | growth at 10 µM [8]: 22.5% | growth at 10 µM [9]: 31% | growth at 10 µM [10]: 11.7% | growth at 10 µM [11]: 1.03% | growth at 10 µM [12]: 26.8% | growth at 10 µM [13]: 7.94% | growth at 10 µM [14]: 0.79% | GI50 [15]: 1270 nM | LC50 [15]: 50900 nM | TGI [15]: 10800 nM | GI50 [16]: 468 nM | TGI [16]: 2520 nM | CC50 [16, 27]: 9530 nM | GI50 [17]: 207 nM | LC50 [17]: 5220 nM | TGI [17]: 718 nM | GI50 [18]: 874 nM | LC50 [18]: 45200 nM | TGI [18]: 4830 nM | GI50 [19]: 386 nM | LC50 [19]: 53500 nM | TGI [19]: 10300 nM | GI50 [20]: 1080 nM | TGI [20]: 7090 nM | CC50 [20, 27]: 28600 nM | GI50 [21]: 424 nM | LC50 [21]: 5700 nM | TGI [21]: 1560 nM | GI50 [22]: 248 nM | TGI [22]: 936 nM | CC50 [22, 27]: 4590 nM | Activity [23]: Toxic | Activity [24]: 6% | survival at 384 h [25]: 33% | solubility [26]: 1900 µg/mL
